Results gathered from unrelated publications.
Compare with care: the assays were run in different laboratories.
Target: cAMP-dependent protein kinase catalytic subunit PRKX (PRKX, Homo sapiens, UniProt P51817)
Sequence (P51817 1-358, as in one of the studies): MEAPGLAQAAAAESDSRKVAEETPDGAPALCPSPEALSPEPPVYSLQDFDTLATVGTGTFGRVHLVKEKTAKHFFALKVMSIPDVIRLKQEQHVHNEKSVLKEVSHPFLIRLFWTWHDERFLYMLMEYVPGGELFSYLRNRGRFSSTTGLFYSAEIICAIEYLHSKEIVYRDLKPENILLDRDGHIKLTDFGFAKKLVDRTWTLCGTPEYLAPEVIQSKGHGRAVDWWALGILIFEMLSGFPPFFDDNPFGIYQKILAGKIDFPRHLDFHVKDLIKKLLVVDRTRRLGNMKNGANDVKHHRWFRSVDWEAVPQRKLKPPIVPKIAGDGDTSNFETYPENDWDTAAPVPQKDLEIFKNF

Structure (SMILES)	effect on	technique	tested at	remaining binding [%]
CCOC(=O)c1cc2cc(-c3cc(C(=O)NCc4ccc(C(=O)O)cc4)nn3C)ccc2[nH]1	cell-free assay	competition with immobilised ligand	0.1 µM	100
COc1cnc(Nc2cccc(S(N)(=O)=O)c2)nc1N1CCN(c2ccccc2)C(=O)C1	binding	competition with immobilised ligand	1 µM	91
CN(C)c1ncc(F)c(-c2cnn3ncccc23)n1	binding	–	1 µM	100
O=C(Nc1c[nH]nc1C(=O)NC1CCNCC1)c1cc(F)cc(F)c1	binding	competition with immobilised ligand	1 µM	94
C[C@@H](c1ccc(-n2cnc3c(N)ncnc32)cc1)N1CCc2nn(C)c(Cc3ccccc3)c2C1=O	binding	competition with immobilised ligand	0.1 µM	96
O=C(c1ccc(Nc2ncc(Cl)c(-c3cc4ccccc4s3)n2)cc1)N1CCC(N2CCCC2)CC1	binding	competition with immobilised ligand	1 µM	67
CN(CCCC(F)(F)F)c1nccc(-c2cnn3ncccc23)n1	binding	–	1 µM	100
O=C(c1ccc(Nc2ncc(Cl)c(-c3ccc(Cl)s3)n2)cc1)N1CCC(N2CCCC2)CC1	binding	competition with immobilised ligand	1 µM	95
FC(F)(F)Oc1cccc(-c2cnc3ccc(-c4ccncc4)nn23)c1	cell-free assay	competition with immobilised ligand	5 µM	85
Nc1ncc2c(n1)-c1c([nH]c3ccc(C#CC4CC4)cc13)CCCC2	binding	competition with immobilised ligand	1 µM	79
COCCOc1nc(-c2ccc(Cl)nc2)nc2c1CN(C(=O)c1ncn3ccccc13)CC2	cell-free assay	competition with immobilised ligand	0.1 µM	100
C[C@H]1CCN(c2nccc(-c3cnn4ncccc34)n2)C1	binding	–	1 µM	100
Cn1cc(Cl)c2c(Oc3c(F)cc(Nc4cc(Cl)nc(N)n4)cc3F)ccnc21	cell-free assay	competition with immobilised ligand	0.1 µM	100
CN(C)c1nccc(-c2cnn3ncccc23)n1	binding	–	1 µM	100
CCCOc1ccc([C@H]2[C@H](C(=O)O)[C@@H](c3ccc4c(c3)OCO4)CN2CC(=O)Nc2c(CC)cccc2CC)cc1	cell-free assay	competition with immobilised ligand	1 µM	91
O=C(c1ccc(Nc2nccc(-c3cc4ccccc4s3)n2)cc1)N1CCC(N2CCCC2)CC1	binding	competition with immobilised ligand	1 µM	83
Nc1cnc(N2CCc3cc(S(=O)(=O)Nc4c(F)cc(Cl)cc4F)cc(N4CCCC4=O)c32)nc1	cell-free assay	competition with immobilised ligand	1 µM	99
N[C@@H]1CCN(c2nccc(-c3cnn4ncccc34)n2)C1	binding	–	1 µM	100
C[C@@H]1CN(c2cc(-c3nn(C)c4ccc(OC5(C)CC5)cc34)ncn2)C[C@H](C)O1	cell-free assay	competition with immobilised ligand	1 µM	92
F[C@@H]1CCN(c2nccc(-c3cnn4ncccc34)n2)C1	binding	–	1 µM	100
